Experimental data as given in PMC7227796 (ACS chemical neuroscience, 2020).
Like-named read-outs stand apart in the source and are kept apart here. Marks after values point to notes of the source that are not given here.

What was measured:
[1] = target: native AMPA receptors; experiment: Radioligand binding at native AMPA receptors; settings: rat synaptosomes, [3H]AMPA; for IC50: read-out: AMPA IC50, native iGluRs (synaptosomes)
Procedure, shortened: (§1)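 Rat cortical synaptosomal membranes were labelled with 5 nM [3H]AMPA (AMPA), 5 nM [3H]KA (KA) or [3H]CGP39653 (NMDA). Test compound was run at 12–16 concentrations in triplicate, with three to six independent experiments. Cpm were fitted by nonlinear regression. Values are reported as pIC50 for AMPA and KA and as pKi for NMDA, each as mean with SEM.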

[2] = target: native NMDA receptors; experiment: Radioligand binding at native NMDA receptors; set-up: species or system rat; settings: for Ki: read-out: NMDA Ki, native iGluRs (synaptosomes); for Ki / NMDA pKi with SEM (in brackets): rat synaptosomes, [3H]CGP-39653
Procedure, shortened: as §1

[3] = target: GluK1 (Rattus norvegicus, UniProt P22756); experiment: Radioligand binding at recombinant homomeric GluK1; settings: for GluK1 % specific binding (Table 5): [3H]NF608, mean ± SD, ligand concentration not given
Procedure, shortened: (§2)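 Membranes from sf9 cells expressing rat homomeric GluK1, GluK2 or GluK3 were incubated in 50 mM Tris-HCl, pH 7.1, for 2 h at 4 °C. Radioligand was [3H]-(S)-NF608 for GluK1 and [3H]kainic acid for GluK2 and GluK3. Samples were filtered on GF/B, washed twice with ice-cold buffer, dried for 1 h at 70 °C and counted by scintillation. Ki came from 12–16-point triplicate curves. Single-point % specific binding is mean ± SD of three experiments, at 10 μM test compound where stated.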

[4] = target: GluK2 (Rattus norvegicus, UniProt P42260); experiment: Radioligand binding at recombinant homomeric GluK2; settings: for GluK2 % specific binding (Table 5): mean ± SD, ligand concentration not given
Chain of GluK2 (P42260 32-908): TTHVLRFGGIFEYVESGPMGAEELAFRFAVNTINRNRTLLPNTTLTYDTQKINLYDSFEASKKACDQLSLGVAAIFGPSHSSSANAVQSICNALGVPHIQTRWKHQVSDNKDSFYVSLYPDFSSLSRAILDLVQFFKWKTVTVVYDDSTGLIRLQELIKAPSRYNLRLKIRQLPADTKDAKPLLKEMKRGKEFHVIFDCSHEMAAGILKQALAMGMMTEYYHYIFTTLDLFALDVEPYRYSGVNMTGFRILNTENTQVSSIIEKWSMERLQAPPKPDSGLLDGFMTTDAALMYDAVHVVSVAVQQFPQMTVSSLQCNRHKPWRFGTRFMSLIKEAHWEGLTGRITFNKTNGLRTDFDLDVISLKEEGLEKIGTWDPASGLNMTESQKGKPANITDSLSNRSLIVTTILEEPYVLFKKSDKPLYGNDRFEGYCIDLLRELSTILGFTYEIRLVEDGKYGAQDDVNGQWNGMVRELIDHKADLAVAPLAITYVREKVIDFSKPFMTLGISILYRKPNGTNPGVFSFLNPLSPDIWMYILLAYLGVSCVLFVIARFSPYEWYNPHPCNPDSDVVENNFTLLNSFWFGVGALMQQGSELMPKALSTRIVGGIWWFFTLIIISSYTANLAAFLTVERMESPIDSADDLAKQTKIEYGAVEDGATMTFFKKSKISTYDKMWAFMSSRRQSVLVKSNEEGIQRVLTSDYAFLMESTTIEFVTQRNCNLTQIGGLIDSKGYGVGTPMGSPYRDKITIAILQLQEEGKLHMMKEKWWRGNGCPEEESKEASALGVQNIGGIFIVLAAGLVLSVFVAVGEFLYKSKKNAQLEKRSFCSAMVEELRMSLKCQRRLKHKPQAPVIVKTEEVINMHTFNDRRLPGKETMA
Procedure, shortened: as §2

[5] = target: GluK3 (Rattus norvegicus, UniProt P42264); experiment: Radioligand binding at recombinant homomeric GluK3; settings: for GluK3 % specific binding (Table 5): mean ± SD, ligand concentration not given
Chain of GluK3 (P42264 32-919): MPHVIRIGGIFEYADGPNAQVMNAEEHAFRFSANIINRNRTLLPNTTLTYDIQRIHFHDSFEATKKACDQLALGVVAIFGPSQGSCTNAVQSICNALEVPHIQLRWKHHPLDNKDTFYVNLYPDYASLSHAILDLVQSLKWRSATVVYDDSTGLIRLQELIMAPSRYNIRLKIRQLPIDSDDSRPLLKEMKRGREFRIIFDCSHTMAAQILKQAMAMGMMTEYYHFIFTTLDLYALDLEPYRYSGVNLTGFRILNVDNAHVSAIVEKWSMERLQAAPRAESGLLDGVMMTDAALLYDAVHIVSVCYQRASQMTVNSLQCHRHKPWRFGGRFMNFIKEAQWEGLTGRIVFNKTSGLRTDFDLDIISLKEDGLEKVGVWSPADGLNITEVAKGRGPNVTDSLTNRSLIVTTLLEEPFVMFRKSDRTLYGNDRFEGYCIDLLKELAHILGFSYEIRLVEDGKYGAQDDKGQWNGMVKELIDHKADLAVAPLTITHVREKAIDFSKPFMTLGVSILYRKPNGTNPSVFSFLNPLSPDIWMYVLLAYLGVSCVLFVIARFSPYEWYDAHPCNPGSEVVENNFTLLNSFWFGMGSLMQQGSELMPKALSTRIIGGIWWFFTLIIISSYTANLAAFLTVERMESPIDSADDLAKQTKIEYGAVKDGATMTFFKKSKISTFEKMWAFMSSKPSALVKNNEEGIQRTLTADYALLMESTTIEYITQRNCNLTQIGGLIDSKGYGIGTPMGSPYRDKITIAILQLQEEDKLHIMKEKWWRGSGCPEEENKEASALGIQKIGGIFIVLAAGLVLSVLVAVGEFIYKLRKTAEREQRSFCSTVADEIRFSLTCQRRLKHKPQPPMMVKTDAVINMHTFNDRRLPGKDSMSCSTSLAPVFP
Procedure, shortened: as §2

[6] = target: native KA receptors; experiment: Radioligand binding at native KA receptors; settings: rat synaptosomes, [3H]KA
Procedure, shortened: as §1

[7] = target: GluN1/GluN2A NMDA receptor (Rattus norvegicus, UniProt P35439+Q00959); experiment: Two-electrode voltage-clamp recordings, Xenopus oocytes expressing GluN1/GluN2A; assay type: cell-based
Chain of GluN1/GluN2A NMDA receptor (Q00959 23-1464, other chains not shown): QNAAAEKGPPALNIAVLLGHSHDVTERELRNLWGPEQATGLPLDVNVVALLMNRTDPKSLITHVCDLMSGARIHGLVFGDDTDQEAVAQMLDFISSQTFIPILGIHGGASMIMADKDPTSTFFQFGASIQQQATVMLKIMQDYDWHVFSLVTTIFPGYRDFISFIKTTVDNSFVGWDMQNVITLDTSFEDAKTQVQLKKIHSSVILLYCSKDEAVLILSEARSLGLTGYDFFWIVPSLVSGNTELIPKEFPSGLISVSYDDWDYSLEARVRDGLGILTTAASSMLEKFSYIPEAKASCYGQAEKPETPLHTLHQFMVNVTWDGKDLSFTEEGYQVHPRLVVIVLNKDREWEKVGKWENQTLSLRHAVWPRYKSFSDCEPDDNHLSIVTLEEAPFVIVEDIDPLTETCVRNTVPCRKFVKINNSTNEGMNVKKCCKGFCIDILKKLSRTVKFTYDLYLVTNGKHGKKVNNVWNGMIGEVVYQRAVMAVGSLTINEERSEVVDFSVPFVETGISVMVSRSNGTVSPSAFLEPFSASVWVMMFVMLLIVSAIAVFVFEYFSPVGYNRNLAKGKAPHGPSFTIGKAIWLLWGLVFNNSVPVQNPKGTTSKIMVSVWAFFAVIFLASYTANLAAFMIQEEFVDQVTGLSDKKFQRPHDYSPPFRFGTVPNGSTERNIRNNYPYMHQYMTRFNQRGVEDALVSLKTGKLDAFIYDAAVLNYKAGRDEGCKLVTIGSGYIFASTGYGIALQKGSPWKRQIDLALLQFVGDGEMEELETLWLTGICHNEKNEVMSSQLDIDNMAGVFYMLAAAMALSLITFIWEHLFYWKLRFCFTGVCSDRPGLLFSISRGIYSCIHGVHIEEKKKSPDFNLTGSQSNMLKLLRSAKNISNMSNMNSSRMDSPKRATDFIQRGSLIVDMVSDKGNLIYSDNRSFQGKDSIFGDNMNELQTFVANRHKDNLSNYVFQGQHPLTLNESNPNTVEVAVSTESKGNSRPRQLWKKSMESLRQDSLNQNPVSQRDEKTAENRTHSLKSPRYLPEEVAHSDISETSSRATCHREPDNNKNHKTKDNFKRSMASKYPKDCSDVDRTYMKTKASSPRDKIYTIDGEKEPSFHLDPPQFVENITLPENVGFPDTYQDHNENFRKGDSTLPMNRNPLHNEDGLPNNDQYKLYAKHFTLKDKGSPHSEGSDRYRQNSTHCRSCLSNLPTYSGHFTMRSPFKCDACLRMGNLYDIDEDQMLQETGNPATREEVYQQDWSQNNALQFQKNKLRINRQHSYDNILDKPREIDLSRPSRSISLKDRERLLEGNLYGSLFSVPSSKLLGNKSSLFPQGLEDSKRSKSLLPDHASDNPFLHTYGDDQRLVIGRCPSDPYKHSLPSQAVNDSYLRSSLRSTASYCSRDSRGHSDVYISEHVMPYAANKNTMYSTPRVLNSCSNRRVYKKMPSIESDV
Procedure, shortened: (§3)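 Xenopus oocytes were injected with rat GluN1-1a and GluN2A, 2B, 2C or 2D cRNA at a 1:2 ratio. Two-electrode voltage clamp was run 2–6 days later at room temperature and −40 mV. Bath was 90 NaCl, 1 KCl, 10 HEPES, 0.5 BaCl2, 0.01 EDTA (mM), pH 7.4. Currents were evoked by 1 μM glutamate plus 100 μM glycine, with test compound gravity-perfused. Hill fits gave IC50 per oocyte (5–6 oocytes). Ki was derived by Cheng-Prusoff using earlier glutamate EC50 values.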

[8] = target: GluN1/GluN2B NMDA receptor (Rattus norvegicus, UniProt P35439+Q00960); experiment: Two-electrode voltage-clamp recordings, Xenopus oocytes expressing GluN1/GluN2B; assay type: cell-based
Procedure, shortened: as §3

[9] = target: GluN1/GluN2C NMDA receptor (Rattus norvegicus, UniProt P35439+Q00961); experiment: Two-electrode voltage-clamp recordings, Xenopus oocytes expressing GluN1/GluN2C; assay type: cell-based
Procedure, shortened: as §3

[10] = target: GluN1/GluN2D NMDA receptor (Rattus norvegicus, UniProt P35439+Q62645); experiment: Two-electrode voltage-clamp recordings, Xenopus oocytes expressing GluN1/GluN2D; assay type: cell-based
Chain of GluN1/GluN2D NMDA receptor (Q62645 28-1323, other chains not shown): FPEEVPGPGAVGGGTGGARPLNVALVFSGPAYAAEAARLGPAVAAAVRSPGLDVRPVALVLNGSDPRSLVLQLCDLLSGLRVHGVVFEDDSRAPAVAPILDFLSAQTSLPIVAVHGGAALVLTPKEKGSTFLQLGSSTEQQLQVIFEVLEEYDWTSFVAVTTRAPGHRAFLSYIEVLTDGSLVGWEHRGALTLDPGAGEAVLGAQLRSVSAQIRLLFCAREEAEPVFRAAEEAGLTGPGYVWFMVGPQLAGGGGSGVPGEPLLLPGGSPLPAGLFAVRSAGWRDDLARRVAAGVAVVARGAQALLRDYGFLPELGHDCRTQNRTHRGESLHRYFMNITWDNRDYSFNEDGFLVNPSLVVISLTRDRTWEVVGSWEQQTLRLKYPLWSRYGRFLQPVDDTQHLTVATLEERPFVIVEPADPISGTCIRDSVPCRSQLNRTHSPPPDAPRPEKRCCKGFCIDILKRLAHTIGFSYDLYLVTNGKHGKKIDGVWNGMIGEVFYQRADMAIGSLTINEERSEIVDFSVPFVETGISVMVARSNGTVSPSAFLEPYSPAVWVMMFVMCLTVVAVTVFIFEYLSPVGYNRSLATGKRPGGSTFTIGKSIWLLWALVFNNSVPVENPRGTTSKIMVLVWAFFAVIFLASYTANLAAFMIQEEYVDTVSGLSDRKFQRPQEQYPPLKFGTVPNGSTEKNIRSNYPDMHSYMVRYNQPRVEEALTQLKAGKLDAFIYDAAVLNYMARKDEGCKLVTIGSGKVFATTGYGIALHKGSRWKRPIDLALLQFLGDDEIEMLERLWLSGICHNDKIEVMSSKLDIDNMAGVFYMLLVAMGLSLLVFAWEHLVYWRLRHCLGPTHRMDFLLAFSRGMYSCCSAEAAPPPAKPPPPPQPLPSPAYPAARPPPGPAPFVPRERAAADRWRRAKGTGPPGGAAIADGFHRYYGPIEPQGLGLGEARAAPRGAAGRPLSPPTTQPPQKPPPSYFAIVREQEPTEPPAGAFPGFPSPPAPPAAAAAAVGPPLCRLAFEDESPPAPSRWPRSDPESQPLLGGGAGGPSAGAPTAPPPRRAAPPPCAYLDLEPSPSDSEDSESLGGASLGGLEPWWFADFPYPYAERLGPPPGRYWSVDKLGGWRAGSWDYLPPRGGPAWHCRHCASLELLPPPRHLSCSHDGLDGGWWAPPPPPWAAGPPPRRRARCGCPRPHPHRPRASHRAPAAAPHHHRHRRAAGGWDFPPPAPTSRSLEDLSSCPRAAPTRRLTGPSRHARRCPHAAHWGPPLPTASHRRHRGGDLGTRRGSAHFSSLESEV
Procedure, shortened: as §3

[11] = read-out: GluK2 Ki, cloned homomeric iGluRs, [3H]KA, mean ± SEM
[12] = read-out: GluK3 Ki, cloned homomeric iGluRs, [3H]KA, mean ± SEM
[13] = 10 μM ligand concentration, [3H]KA, mean ± SD (Tables 2, 4)

Compound | AMPA pIC50 with SEM (in brackets) [1] | IC50 [1] [µM] | Ki [2] [µM] | Ki [3] [µM] | Ki [4] [µM] | Ki [5] [µM] | KA IC50, native iGluRs (synaptosomes) [6] [µM] | KA pIC50 with SEM (in brackets) [6] | NMDA pKi with SEM (in brackets) [2] | further results
O=C(O)c1cccc([C@H]2[C@H](CCNCc3ccccc3)CN[C@@H]2C(=O)O)c1 [9c, (2S,3R,4S)-4-(2-(Benzylamino)ethyl)-3-(3-carboxyphenyl)pyrrolidine-2-carboxylic acid] | 4.83 ± 0.05 | 15 | > 100 | 2.98 ± 0.96 | > 100 | 2.46 ± 0.54 |  |  |  | GluK2 % specific binding (Table 5) ([4]; [3H]KA): 86 ± 6%
Cl.O=C(O)c1cc(NC(=O)c2ccccc2)cc([C@H]2CCN[C@@H]2C(=O)O)c1 (racemic) [(±)-5m, (±)-2,3-trans-3-(3-Benzamido-5-carboxyphenyl)pyrrolidine-2-carboxylic acid hydrochloride] | 4.63±0.04 | 24 | 6.9 |  |  |  | 16 | 4.81±0.03 | 5.16±0.04 | Ki [4, 11]: ~100 µM; Ki [5, 12]: 3.95 ± 0.2 µM
Cl.O=C(O)C[C@@H]1CN[C@H](C(=O)O)[C@H]1c1cccc(C(=O)O)c1 [9e, (2S,3R,4S)-4-(Carboxymethyl)-3-(3-carboxyphenyl)pyrrolidine-2-carboxylic acid hydrochloride] |  | > 100 | > 100 | > 100 | > 100 | > 100 | >100 |  |  | GluK1 % specific binding (Table 5) [3]: 93 ± 3%; GluK2 % specific binding (Table 5) ([4]; [3H]KA): 97 ± 7%; GluK3 % specific binding (Table 5) ([5]; [3H]KA): 95 ± 3%
(2S,3R)-3-(4-Amino-3-carboxyphenyl)pyrrolidine-2-carboxylic acid dihydrochloride [4g] |  | > 100 | > 100 |  |  |  | >100 |  |  | GluK1 % specific binding ([3]; 10 μM ligand concentration, [3H]NF608, mean ± SD (Table 2)): (70 ± 16)^d %; GluK2 % specific binding [4, 13]: (77 ± 5)^d %; GluK3 % specific binding [5, 13]: (64 ± 4)^d %
O=C(O)C(F)(F)F.O=C(O)c1ccc([C@H]2CCN[C@@H]2C(=O)O)cc1 [compound 7, (2S,3R)-3-(4-Carboxyphenyl)pyrrolidine-2-carboxylic acid trifluoro acetic acid] |  | > 100 | 8.5 | > 100 | > 100 | > 100 | >100 |  |  | IC50 [7]: 45 ± 1.5 µM; IC50 [8]: 165 ± 14.1 µM; IC50 [9]: 193 ± 6.1 µM; IC50 [10]: 159 ± 8.7 µM
Cl.O=C(O)c1cc(-c2cnn[nH]2)cc([C@H]2CCN[C@@H]2C(=O)O)c1 [5d, (2S,3R)-3-(3-Carboxy-5-(1H-1,2,3-triazol-5-yl)phenyl)pyrrolidine-2-carboxylic acid hydrochloride] | 4.69 ±0.04 | 21 | 0.83 | > 50 | > 100 | 10 to 50 | 20 | 4.71±0.06 | 6.08±0.05 | increase in affinity for native NMDA receptors ([2]; compared to 4a): 7 fold; selectivity/preference for NMDA receptors over AMPA and KA receptors ([2]; native receptors): 24 fold; IC50 [7]: 1.36 ± 0.06 µM; IC50 [8]: 3.51 ± 0.18 µM; IC50 [9]: 7.28 ± 0.17 µM; IC50 [10]: 18.5 ± 1.54 µM
Cl.O=C(O)c1cc(Br)cc([C@H]2CCN[C@@H]2C(=O)O)c1 [5b, (2S,3R)-3-(3-Bromo-5-carboxyphenyl)pyrrolidine-2-carboxylic acid hydrochloride] | 4.60 ± 0.04 | 26 | 2.4 | 5.88 ± 0.6 | > 100 | 2.42 ± 0.11 | 10 | 4.99 ± 0.04 | 5.63 ±0.05 | 
Cl.O=C(O)c1cc(NS(=O)(=O)c2ccccn2)cc([C@H]2CCN[C@@H]2C(=O)O)c1 (racemic) [(±)-5l, (±)-2,3-trans-3-(3-Carboxy-5-(pyridine-2-sulfonamido)phenyl)pyrrolidine-2-carboxylic acid hydrochloride] | 4.57±0.04 | 27 | 36 |  |  |  | >100 |  | 4.46±0.08 | Ki [4, 11]: ~100 µM; Ki [5, 12]: 14 ± 0.9 µM
Cl.O=C(O)c1cc([C@H]2CCN[C@@H]2C(=O)O)cc(C(=O)O)c1Cl [6b, 5-((2S,3R)-2-Carboxypyrrolidin-3-yl)-2-chloroisophthalic acid hydrochloride] |  | > 100 | 0.16 | ≥ 100 | ≥ 100 | > 50 | >100 |  | 6.82 ± 0.08 | IC50 [7]: 0.2 ± 0.02 µM; Ki [7]: 0.2 µM; IC50 [8]: 0.75 ± 0.04 µM; IC50 [9]: 1.33 ± 0.03 µM; IC50 [10]: 5.15 ± 0.23 µM
CNCC[C@@H]1CN[C@H](C(=O)O)[C@H]1c1cccc(C(=O)O)c1 [9b, (2S,3R,4S)-3-(3-Carboxyphenyl)-4-(2-(methylamino)ethyl)pyrrolidine-2-carboxylic acid] | 4.16 ± 0.02 | 69 | > 100 | ~10 | > 100 | > 100 | >100 |  |  | GluK1 % specific binding (Table 5) [3]: 50 ± 6%; GluK2 % specific binding (Table 5) ([4]; [3H]KA): 99 ± 6%; GluK3 % specific binding (Table 5) ([5]; [3H]KA): 83 ± 6%
O=C(O)c1cccc([C@H]2[C@H](CCO)CN[C@@H]2C(=O)O)c1 [9d, (2S,3R,4S)-3-(3-Carboxyphenyl)-4-(2-hydroxyethyl)pyrrolidine-2-carboxylic acid] | 4.47 ± 0.007 | 35 | 61 | > 10 | > 100 | > 10 | 13 | 4.89 ± 0.3 | 4.22 ± 0.03 | GluK1 % specific binding (Table 5) [3]: 60 ± 6%; GluK2 % specific binding (Table 5) ([4]; [3H]KA): 93 ± 7%; GluK3 % specific binding (Table 5) ([5]; [3H]KA): 57 ± 2%
Cc1ccc(S(=O)(=O)Nc2cc(C(=O)O)cc([C@H]3CCN[C@@H]3C(=O)O)c2)cc1.Cl (racemic) [(±)-5k, (±)-2,3-trans-(3-Carboxy-5-((4-methylphenyl)sulfonamido)phenyl)pyrrolidine-2-carboxylic acid hydrochloride] | 4.65±0.09 | 23 | 15 |  |  |  | >100 |  | 4.82±0.03 | Ki [4, 11]: 19 µM; Ki [5, 12]: 10.9 ± 0.5 µM
Cl.Cl.Nc1cc(C(=O)O)cc([C@H]2CCN[C@@H]2C(=O)O)c1 (racemic) [(±)-5j, (±)-2,3-trans-(3-Amino-5-carboxyphenyl)pyrrolidine-2-carboxylic acid dihydrochloride] | 4.29±0.07 | 52 | 14 |  |  |  | 86 | 4.07±0.04 | 4.87±0.05 | Ki [4, 11]: > 100 µM; Ki [5, 12]: 19.3 ± 0.9 µM
Cl.O=C(O)c1cc([C@H]2CCN[C@@H]2C(=O)O)cc(Br)c1Cl [6a, (2S,3R)-3-(3-Bromo-5-carboxy-4-chlorophenyl)pyrrolidine-2-carboxylic acid hydrochloride] |  | > 100 | 1 to 10 | ≥ 100 | ≥ 100 | ≥ 100 | >100 |  |  | 
